Source: PubChem BioAssay
Calls of active or inactive are those of the source.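 The calls were made as follows, unless noted: active = a full or partial loss of lipid-probe fluorescence in the fish gall bladder, intestine or both, judged by eye; inactive = no fluorescence loss, or compound toxic to the fish.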

Key:
[1] = inhibitors of TNFa-induced NFkB p65 translocation, primary screen, imaging, HUVEC, MLSMR starter and 10KST1 sets (AID 438;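 active = inhibition above 20% together with a positive visual image hit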;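 also: compound added about 3h40 before a 20 min TNFalpha stimulation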;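 as to inhibition: signal is the nuclear over cytoplasmic p65 intensity ratio per well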); details: HUVEC TNFa-induced p65 nuclear translocation; cell count: measured here: nuclei count (cytotoxicity indicator), at 2.08 µM; inhibition: at 2 µM, stronger effect = higher value, 0% TNFa-plus-vehicle, 100% no-TNFa wells
[2] = inhibitors of E-selectin induction by TNFa, primary screen, imaging, HUVEC, immunofluorescence, MLSMR starter and 10KST1 sets (AID 487;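 active = visually confirmed hit in the image check and inhibition above 20%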;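 as to inhibition: signal is fraction of cell area covered by stained E-selectin grains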;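 as to nuclei count: 100% = median nuclei count of all wells on the same plate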); details: HUVEC TNFalpha-induced E-selectin immunofluorescence imaging, at 2 µM; inhibition: stronger effect = higher value; nuclei count: measured here: cell number, toxicity
[3] = DUSP6 inhibitors restoring Erk phosphorylation by chemical complementation, primary imaging in DUSP6-transfected HeLa (AID 609;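 active = compounds giving at least 50% inhibition in the cell-based MKP-3 phosphatase rescue imaging test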;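 as to inhibition: phospho-Erk level distribution per well compared with pooled transfected vehicle control wells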); details: HeLa MKP-3 transfected, phospho-Erk imaging KS statistic, at 10 µM, cells stimulated with TPA for 15 min
[4] = molecular target: Dual specificity protein phosphatase 6 (Homo sapiens) (UniProt Q16828); test: as above; details: HeLa MKP-3 transfected, phospho-Erk imaging KS statistic; at 10 µM; stronger effect = higher value; cells stimulated with TPA for 15 min
Sequence of Dual specificity protein phosphatase 6 (Homo sapiens) (Q16828 whole entry, looked up): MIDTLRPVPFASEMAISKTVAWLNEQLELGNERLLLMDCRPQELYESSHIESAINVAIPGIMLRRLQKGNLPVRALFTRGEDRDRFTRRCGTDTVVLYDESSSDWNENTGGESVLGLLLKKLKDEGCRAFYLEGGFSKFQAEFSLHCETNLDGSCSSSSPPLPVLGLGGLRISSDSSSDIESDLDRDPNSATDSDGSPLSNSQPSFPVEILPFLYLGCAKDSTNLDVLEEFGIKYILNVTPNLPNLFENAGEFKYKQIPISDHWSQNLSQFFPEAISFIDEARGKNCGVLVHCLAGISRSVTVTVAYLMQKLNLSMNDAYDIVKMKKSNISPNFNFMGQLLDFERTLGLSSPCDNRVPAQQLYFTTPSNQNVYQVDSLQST

[5] = molecular target: Voltage-gated potassium channel subunit beta-2 (Rattus norvegicus) (UniProt P62483); test: KvBeta enzyme negative modulators, primary screen, biochemical, NADPH fluorescence (AID 622;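 active = fluorescence slope higher than the sample average by over 3 SD, cut at about -0.22 in these data, passing the limit was not always enough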;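 also: slope of raw intensity against log time taken from 70 to 1610 s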); details: recombinant KvBeta, 4-cyanobenzaldehyde reduction, at 10 µM, stronger effect = higher value
Sequence of Voltage-gated potassium channel subunit beta-2 (Rattus norvegicus) (P62483 whole entry, looked up): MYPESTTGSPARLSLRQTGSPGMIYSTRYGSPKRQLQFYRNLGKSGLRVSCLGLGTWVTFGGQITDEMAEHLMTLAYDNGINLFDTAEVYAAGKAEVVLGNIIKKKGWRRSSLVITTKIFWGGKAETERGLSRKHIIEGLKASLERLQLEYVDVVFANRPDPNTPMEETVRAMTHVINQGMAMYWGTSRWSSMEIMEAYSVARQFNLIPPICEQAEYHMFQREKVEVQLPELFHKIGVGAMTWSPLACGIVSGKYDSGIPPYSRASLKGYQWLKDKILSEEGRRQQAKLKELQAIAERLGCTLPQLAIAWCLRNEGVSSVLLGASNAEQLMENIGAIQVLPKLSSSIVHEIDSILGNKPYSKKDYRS

[6] = molecular target: Voltage-gated potassium channel subunit beta-2 (Rattus norvegicus) (UniProt P62483); test: KvBeta positive modulators, primary screen, biochemical, NADPH fluorescence (AID 623;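 active = NADPH fluorescence slope more negative than the mean of all samples by about 3 SD, 99.7% confidence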;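 also: fluorescence intensity change per second fitted from 20 to 320 s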); details: Recombinant KvBeta, NADPH fluorescence decrease slope, 10 min; at 10 µM; stronger effect = lower value
[7] = molecular target: Alpha-2C adrenergic receptor (Homo sapiens) (UniProt P18825); test: modulators of alpha2C/GIRK thallium flux, primary screen, cell-based, HEK293 alpha2C/GIRK1/2 (AID 624;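 active = fluorescence slope after compound addition differing from the mean of all screened samples at 99.7% confidence, in either direction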;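 also: slope of fluorescence ratio to pre-addition baseline per second over 15 to 24 s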); details: thallium flux BTC fluorescence, at 10 µM, actives lie on both sides
Sequence of Alpha-2C adrenergic receptor (Homo sapiens) (P18825 whole entry, looked up): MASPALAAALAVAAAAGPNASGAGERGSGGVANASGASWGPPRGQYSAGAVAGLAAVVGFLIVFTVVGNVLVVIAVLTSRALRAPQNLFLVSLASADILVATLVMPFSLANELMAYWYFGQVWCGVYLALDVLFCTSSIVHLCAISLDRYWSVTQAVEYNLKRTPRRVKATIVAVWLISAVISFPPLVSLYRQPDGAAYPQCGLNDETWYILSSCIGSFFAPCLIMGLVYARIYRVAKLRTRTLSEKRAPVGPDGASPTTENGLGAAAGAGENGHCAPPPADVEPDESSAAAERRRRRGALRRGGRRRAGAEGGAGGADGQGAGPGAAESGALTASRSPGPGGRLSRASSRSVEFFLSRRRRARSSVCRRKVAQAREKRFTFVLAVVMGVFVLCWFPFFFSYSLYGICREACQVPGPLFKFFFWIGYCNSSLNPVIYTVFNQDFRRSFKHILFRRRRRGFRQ

[8] = inhibitors of larval lipid processing in zebrafish, primary screen, whole organism, PED6 fluorescence, gall bladder and intestine (AID 686); details: Zebrafish larvae PED6 lipid processing, fluorescence scoring; screened at 20 µM (by protocol);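 also: larvae 5 to 7 days old with five fish per well; signal comes from phospholipase A2 cleavage of quenched PED6 carried via bile; overnight exposure to compound and PED6 before scoring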
Summary of the method: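 system = live zebrafish larvae aged 5-7 days, whole organism | probe or stimulus = ingested quenched lipid PED6 at 100 nM | doses = 20 µM single dose | timing = overnight exposure | detection = fluorescence microscopy with visual scoring of gall bladder and intestine | read-out = visual per-well fluorescence inhibition score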

[9] = inhibitors of Chlamydomonas gravitaxis, primary screen, whole organism, Chlamydomonas reinhardtii, WT vs cilia-less mutant, absorbance, 96-well (AID 463189;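 active = inhibition at or above 50% relative to wild type and mutant plate controls; inactive = inhibition below 50%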;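 also: 0% = wild type cc124 cells in DMSO and 100% = ciliumless bld1 mutant cells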); details: OD600 absorbance, 2 days, at 10 µM, stronger effect = higher value
[10] = measured here: cell density z-score
[11] = measured here: nuclear c-Myc green intensity z-score
[12] = measured here: nuclear pErk red intensity z-score, stronger effect = higher value

Compound | cell count [1] | inhibition [1] | inhibition [2] | nuclei count [2] [%] | z-score [3, 10] | z-score [3, 11] | z-score [3, 12] | inhibition [4] | fluorescence slope [5] | NADPH fluorescence slope [6] | slope [7] | outcome [8] | inhibition [9]
CCOc1cc2nc(-c3ccc(OC)c(OC)c3)nc(N3CCOCC3)c2cc1OC | 497 | -26.2% (inactive) | -85% (inactive) | 151 | -0.0989 | -1.76 | -2.63 | 20.9% (inactive) | -0.455 (inactive) | -1.4e-05 (inactive) | 0.00555 (inactive) | inactive; toxic | 84.6% (active)
Cc1cc(C)n(CC(=O)n2nc(C)cc2C)n1 | 519 | -6.2% (inactive) | -24.6% (inactive) | 81.7 | 0.222 | 0.17 | 0.394 | 5.95% (inactive) | -0.492 (inactive) | -2.9e-05 (inactive) | 0.00514 (inactive) | inactive | 15% (inactive)
COc1ccccc1Nc1ncc(-c2cccs2)s1 | 545 | -13.8% (inactive) | -286% (inactive) | 200 | -0.0769 | -1.21 | 0.25 | 1.48% (inactive) | -0.5 (inactive) | -5.4e-05 (inactive) | 0.00327 (inactive) | inactive | 11.6% (inactive)
N#CC1=C(SCc2ccccc2)NC2=C(C(=O)CCC2)C1c1ccc2c(c1)OCO2 (stereo unspecified) | 490 | -28.9% (inactive) | -54.8% (inactive) | 138 | 0.352 | -1.14 | -1.35 | -4.27% (inactive) | -0.525 (inactive) | -5.3e-05 (inactive) | 0.0074 (inactive) | inactive | -2.38% (inactive)
Cc1c(/C(O)=C2\C(=O)C(=O)N(CCCN(C)C)C2c2ccccc2)cnn1-c1ccccc1 (stereo unspecified) | 528 | 1.1% (inactive) | -134% (inactive) | 139 | -0.232 | 0.596 | 1.69 | 1.6e-07% (inactive) | -0.579 (inactive) | -2.7e-05 (inactive) | 0.00616 (inactive) | inactive | -16.4% (inactive)
Cn1ncc(N=Cc2ccccc2O)c1C(=O)Nc1ccccc1 | 635 | -3.8% (inactive) | -20.9% (inactive) | 140 | -0.0255 | 0.841 | 1.17 | 4.25% (inactive) | -0.5 (inactive) | -0.000122 (inactive) | 0.00441 (inactive) | inactive | 0.038% (inactive)
CCOC(=O)c1cnc(SC2CC(=O)N(c3cccc(OC)c3)C2=O)nc1N (stereo unspecified) | 591 | -4.7% (inactive) | -23.7% (inactive) | 155 | 0.0661 | -0.104 | -0.161 | -8.76% (inactive) | -0.317 (inactive) | -9.7e-06 (inactive) | 0.00504 (inactive) | inactive | -8.83% (inactive)
Cc1c([C@H]2[C@@H](CC#N)C2(C)C)c2ccccc2n1C | 637 | -3.8% (inactive) | -51.3% (inactive) | 153 | -0.588 | 0.872 | 0.83 | -6.48% (inactive) | -0.536 (inactive) | -9.2e-05 (inactive) | 0.00537 (inactive) | inactive | 11.5% (inactive)
O=C(NCc1ccco1)c1cnn2c1NC(c1ccccc1)CC2C(F)(F)F (stereo unspecified) | 479 | -5.5% (inactive) | -25.8% (inactive) | 107 | -0.862 | 0.861 | -0.0535 | -2.07% (inactive) | -0.53 (inactive) | -4e-05 (inactive) | 0.0056 (inactive) | inactive | -7.85% (inactive)
Cn1c(=O)c2c(nc(OCc3cccnc3)n2Cc2ccccc2)n(C)c1=O | 599 | 8.2% (inactive) | 3.5% (inactive) | 138 | 1.08 | -0.258 | 0.62 | -2.91% (inactive) | -0.517 (inactive) | -0.000111 (inactive) | 0.00473 (inactive) | inactive | -5.51% (inactive)
COc1ccccc1N1CCN(C(=O)c2c(C)cc(=O)oc2C)CC1 | 275 | -1.5% (inactive) | -18.9% (inactive) | 95.9 | -0.53 | 2.24 | -0.762 | 11.4% (inactive) | -0.461 (inactive) | -8.2e-05 (inactive) | 0.00477 (inactive) | inactive | -9.22% (inactive)
Cc1cccc(C)c1OCC(O)CNS(=O)(=O)c1ccccc1C(=O)N1CCOCC1 (stereo unspecified) | 458 | 1.5% (inactive) | -196% (inactive) | 172 | -0.426 | 0.519 | 1.28 | 2.71% (inactive) | -0.387 (inactive) | -1.1e-05 (inactive) | 0.00603 (inactive) | inactive | -5.56% (inactive)
CCN(CC)CCN1C(=O)C(=O)/C(=C(/O)c2ccc(F)cc2)C1c1cccnc1 (stereo unspecified) | 488 | -18.4% (inactive) | -35.7% (inactive) | 128 | -0.0126 | -0.441 | 0.45 | -2.47% (inactive) | -0.493 (inactive) | -5.5e-05 (inactive) | 0.00472 (inactive) | inactive | -7.28% (inactive)
CCOc1ccc(-n2c(SCc3ccc(C#N)cc3)nnc2-c2cccnc2)cc1 | 343 | -6% (inactive) | 6.3% (inactive) | 157 | 0.958 | -0.128 | 0.447 | 13.4% (inactive) | -0.421 (inactive) | -0.00013 (inactive) | 0.00481 (inactive) | inactive | -11.3% (inactive)
N/C(CCCN1CCCCC1)=N/O | 498 | -6% (inactive) | 28.3% (inactive) | 108 | 1.83 | -0.291 | 0.182 | 17.3% (inactive) | -0.509 (inactive) | -8e-06 (inactive) | 0.00607 (inactive) | inactive | 12.2% (inactive)
Clc1ccc(-c2nnc3sc(Cc4cccs4)nn23)cc1 | 671 | -3.4% (inactive) | -156% (inactive) | 134 | 0.365 | -1.12 | -1.66 | 22.7% (inactive) | -0.451 (inactive) | -4.9e-05 (inactive) | 0.00474 (inactive) | inactive | 19.8% (inactive)
CC(=O)C(=[N+]=[N-])C(=O)NCc1ccccc1 | 474 | -11.6% (inactive) | -71.5% (inactive) | 95.4 | 0.378 | -1.15 | 0.485 | 5.95% (inactive) | -0.518 (inactive) | -4e-05 (inactive) | 0.00636 (inactive) | inactive | 24.1% (inactive)
Cc1oc2cc(O)cc(C)c2c(=O)c1-c1cnn(-c2ccccc2)c1 | 578 | -1.3% (inactive) | -189% (inactive) | 149 | 0.4 | 1.63 | 0.0441 | 15.9% (inactive) | -0.509 (inactive) | -5.7e-05 (inactive) | 0.00468 (inactive) | inactive | 20.5% (inactive)
CCOCCN(C(=O)COC)c1cccc(OC)c1 | 368 | 4.6% (inactive) | 19.2% (inactive) | 124 | 0.00474 | 0.972 | 0.0482 | -5.62% (inactive) | -0.321 (inactive) | 1.5e-05 (inactive) | 0.00531 (inactive) | inactive | -16.2% (inactive)
Cc1nc(NCCN)c(C#N)c2c1COC(C)(C)C2 | 666 | -1.2% (inactive) | -117% (inactive) | 165 | -0.432 | -0.111 | -0.818 | 1.75% (inactive) | -0.506 (inactive) | -1.4e-06 (inactive) | 0.00551 (inactive) | inactive | 1.63% (inactive)
C=C1c2cc(OC)ccc2NC(=O)N1CC | 611 | 0.3% (inactive) | -36.5% (inactive) | 127 | 0.269 | 0.973 | -0.0863 | -4.7% (inactive) | -0.452 (inactive) | -0.0002 (inactive) | 0.00447 (inactive) | inactive | 5.59% (inactive)
CC(=O)N1CCC2(CC1)C(C#N)=C(N)Oc1n[nH]c(C(F)(F)F)c12 | 509 | -9.9% (inactive) | -79.8% (inactive) | 156 | 1.26 | 0.347 | -0.954 | -1.12% (inactive) | -0.349 (inactive) | -1.5e-05 (inactive) | 0.00543 (inactive) | inactive | 10.5% (inactive)
Cc1ccc2[nH]c3c(N4CCN(Cc5ccc6c(c5)OCO6)CC4)ncnc3c2c1 | 390 | -21.4% (inactive) | -47.6% (inactive) | 168 | -0.222 | 0.595 | -3.73 | -3.5% (inactive) | -0.396 (inactive) | -0.000159 (inactive) | 0.00427 (inactive) | inactive; toxic | 140% (active)
COc1ccc(C(CC(=O)N2CCOCC2)C(C)C)cc1 (stereo unspecified) | 486 | 10.6% (inactive) | -31.9% (inactive) | 97.9 | -1.63 | 1.26 | -0.603 | -5.26% (inactive) | -0.476 (inactive) | -7e-06 (inactive) | 0.00515 (inactive) | inactive | 19.8% (inactive)
CCn1cc(C(=O)NCc2ccccn2)c(=O)c2cc(F)c(N3CCN(C)CC3)cc21 | 461 | -3.5% (inactive) | -38.2% (inactive) | 185 | -1.96 | 2.4 | 0.403 | -0.624% (inactive) | -0.292 (inactive) | -3e-05 (inactive) | 0.00581 (inactive) | inactive | 6.37% (inactive)
O=C(c1ccc(F)cc1)N1CCC(N2CCCCCC2)CC1 | 392 | -0.5% (inactive) | -100% (inactive) | 138 | -0.0132 | 0.516 | -0.618 | 15.1% (inactive) | -0.395 (inactive) | -7.7e-06 (inactive) | 0.00694 (inactive) | inactive | 43.9% (inactive)
CCOC(=O)C1CCCN(c2nc3ccccc3nc2C(C#N)C(=O)OC(C)C)C1 (stereo unspecified) | 547 | -8.3% (inactive) | 14.3% (inactive) | 143 | -1.02 | 0.486 | -0.3 | -7.86% (inactive) | -0.504 (inactive) | -3.6e-05 (inactive) | 0.00207 (inactive) | inactive | 25.2% (inactive)
